# Experimental data published in publication PMC10405366 (Molecular pharmaceutics, 2023).
# Assays:
# [1] = cited from earlier work
# [2] = Mouse pharmacokinetics, plasma LC-MS/MS; format: in vivo; settings: female C57BL/6 mice
# [3] = system: female athymic nude (nu/nu) mice; test: Tolerability study: serum chemistry; format: in vivo, mouse
# Procedure, shortened: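 Athymic nude mice (n = 5 per group) received test compound or the Tween80:Captex200:saline vehicle IP every 2 days for 14 days. About 2–4 h after the last dose, mice were killed with CO2 and blood was drawn by cardiac puncture. Complete blood counts and serum chemistry were run by a pathology core. Values are given as means ± SD, n = 3–5.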
# OVCAR8 [4] = test: 2D foci assay; format: cell-based, human; settings: OVCAR8, 50 nM for 8 h, two weeks colony formation, relative to vehicle
# Procedure, shortened: (§1)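 Cells were seeded at 200 per 60 mm dish and left to attach overnight. They were then exposed for 8 h to test compound (50 nM), DMSO vehicle or paclitaxel (10 nM). Medium was replaced and cells grew drug-free for about two weeks (15 days). Colonies were fixed in 4% paraformaldehyde, stained with 0.05% crystal violet, imaged and counted. There were three biological replicates, compared with vehicle by Dunnett's test.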
# OVCAR4 [5] = test: 2D foci assay; format: cell-based, human; settings: OVCAR4, 50 nM for 8 h, two weeks colony formation, relative to vehicle
# Procedure, shortened: as §1
# [6] = Stability in mouse plasma lithium heparin and QC extracts; format: in vitro ADME
# [7] = Stability in Tween80:Captex200P:0.9% saline formulation; format: physicochemical
# Procedure, shortened: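 The dried succinate was taken up in Tween 80:Captex 200P at 1 mg/mL. It was vortexed 30 s, sonicated 30 min and shaken about 16 h at 100 rpm at room temperature. It was then diluted in 0.9% saline to 0.1 mg/mL and serially diluted to 0.05 and 0.025 mg/mL. At 0, 1 and 4 h, aliquots were diluted 20-fold in acetone, with storage at 4 °C in between. Analysis was by UPLC-PDA-HRMS against acetone standards.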
# [8] = system: OVCAR8-RFP cells xenografted IP; test: OVCAR8-RFP IP xenograft; format: in vivo, mouse
# OVCAR8 [9] = test: Cell viability assay; format: cell-based, human
# Procedure, shortened: (§2)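 RPMI1640 (OVCAR3, OVCAR4, MDA-MB-435) or DMEM (OVCAR8, MDA-MB-231) was used, with 10% FBS and penicillin/streptomycin. Cells were STR-validated and kept below 20 passages. Cells were plated at 5000 per well overnight, then given test compound at final 0.95–250 nM (nine levels, 0.5% DMSO) for 72 h at 37 °C. Viability was read by CellTiter-Blue absorbance, and IC50 was taken relative to DMSO. Paclitaxel (0.39–100 nM) was the control, with three biological replicates.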
# OVCAR4 [10] = test: Cell viability assay; format: cell-based, human
# Procedure, shortened: as §2
# [11] = 0.114 mg/kg IP every 2 days, 14 days
# [12] = 0.285 mg/kg IP every 2 days, 14 days
# [13] = 0.570 mg/kg IP every 2 days, removed day 13
# [14] = 1.14 mg/kg IP every 2 days, removed at 8 days
# [15] = 0.10 mg/kg IP every 2 days, 14 days
# [16] = 0.25 mg/kg IP every 2 days, 14 days
# [17] = 0.50 mg/kg IP every 2 days, removed day 13
# [18] = 1.00 mg/kg IP every 2 days, removed at 8 days
smiles,measurement,setting,value
CN1C(=O)[C@]23SS[C@@]1(C)C(=O)N2[C@H]1Nc2ccccc2[C@@]1([C@@]12c4ccccc4N[C@@H]1N1C(=O)[C@]4(C)SS[C@]1(C(=O)N4C)[C@H]2OC(=O)CCC(=O)O)[C@@H]3O [verticillin A succinate],solubility,[1],greatly improved solubility
same,plasma concentration,"[2]; IV 0.285 mg/kg, initial PK time points",< 3 nM
same,ALP,[3]; [11],139 ± 9 U/L
same,ALT,[3]; [11],39 ± 6 U/L
same,AST,[3]; [11],88 ± 10 U/L
same,BUN,[3]; [11],20 ± 1 mg/dL
same,GGT,[3]; [11],8 ± 0 U/L
same,albumin,[3]; [11],3.7 ± 0.2 g/dL
same,amylase,[3]; [11],1039 ± 215 U/L
same,calcium,[3]; [11],11.8 ± 0.3 mg/dL
same,cholesterol,[3]; [11],141 ± 12 mg/dL
same,creatine kinase,[3]; [11],160 ± 37 U/L
same,creatinine,[3]; [11],0.43 ± 0.02 mg/dL
same,globulin,[3]; [11],2.1 ± 0.2 g/dL
same,glucose,[3]; [11],225 ± 28 mg/dL
same,lipase,[3]; [11],55 ± 44 U/L
same,phosphorous,[3]; [11],11.7 ± 0.8 mg/dL
same,total bilirubin,[3]; [11],0.3 ± 0.1 mg/dL
same,total protein,[3]; [11],5.8 ± 0.3 g/dL
same,triglyceride,[3]; [11],247 ± 70 mg/dL
same,ALP,[3]; [12],133 ± 19 U/L
same,ALT,[3]; [12],47 ± 13 U/L
same,AST,[3]; [12],125 ± 18 U/L
same,BUN,[3]; [12],15 ± 1 mg/dL
same,GGT,[3]; [12],0 ± 1 U/L
same,albumin,[3]; [12],3.4 ± 0.2 g/dL
same,amylase,[3]; [12],1208 ± 75 U/L
same,calcium,[3]; [12],11.2 ± 0.7 mg/dL
same,cholesterol,[3]; [12],146 ± 13 mg/dL
same,creatine kinase,[3]; [12],214 ± 28 U/L
same,creatinine,[3]; [12],0.42 ± 0.8 mg/dL
same,globulin,[3]; [12],2.0 ± 0.2 g/dL
same,glucose,[3]; [12],235 ± 10 mg/dL
same,lipase,[3]; [12],74 ± 5 U/L
same,phosphorous,[3]; [12],11.9 ± 0.8 mg/dL
same,total bilirubin,[3]; [12],0.3 ± 0.0 mg/dL
same,total protein,[3]; [12],5.4 ± 0.3 g/dL
same,triglyceride,[3]; [12],262 ± 68 mg/dL
same,ALP,[3]; [13],89 ± 13 U/L
same,ALT,[3]; [13],48 ± 25 U/L
same,AST,[3]; [13],254 ± 138 U/L
same,BUN,[3]; [13],24 ± 8 mg/dL
same,GGT,[3]; [13],4 ± 3 U/L
same,albumin,[3]; [13],2.6 ± 0.9 g/dL
same,amylase,[3]; [13],1203 ± 240 U/L
same,calcium,[3]; [13],11.5 ± 0.9 mg/dL
same,cholesterol,[3]; [13],115 ± 23 mg/dL
same,creatine kinase,[3]; [13],1916 ± 1915 U/L
same,creatinine,[3]; [13],0.29 ± 0.05 mg/dL
same,globulin,[3]; [13],2.6 ± 1.1 g/dL
same,glucose,[3]; [13],172 ± 49 mg/dL
same,phosphorous,[3]; [13],15.5 ± 1.4 mg/dL
same,total bilirubin,[3]; [13],0.4 ± 0.1 mg/dL
same,total protein,[3]; [13],5.2 ± 0.4 g/dL
same,triglyceride,[3]; [13],128 ± 38 mg/dL
same,ALP,[3]; [14],74 ± 12 U/L
same,ALT,[3]; [14],121 ± 145 U/L
same,AST,[3]; [14],420 ± 438 U/L
same,BUN,[3]; [14],24 ± 4 mg/dL
same,GGT,[3]; [14],6 ± 4 U/L
same,albumin,[3]; [14],2.4 ± 0.8 g/dL
same,amylase,[3]; [14],1221 ± 520 U/L
same,calcium,[3]; [14],7.2 ± 5.3 mg/dL
same,cholesterol,[3]; [14],111 ± 10 mg/dL
same,creatine kinase,[3]; [14],582 ± 384 U/L
same,creatinine,[3]; [14],0.26 ± 0.05 mg/dL
same,globulin,[3]; [14],2.5 ± 0.8 g/dL
same,glucose,[3]; [14],141 ± 62 mg/dL
same,lipase,[3]; [14],84 ± 64 U/L
same,phosphorous,[3]; [14],12.2 ± 1.0 mg/dL
same,total bilirubin,[3]; [14],0.5 ± 0.3 mg/dL
same,total protein,[3]; [14],4.9 ± 0.4 g/dL
same,triglyceride,[3]; [14],266 ± 160 mg/dL
same,foci formation,OVCAR8 [4],completely abrogated foci formation
same,foci formation,OVCAR4 [5],completely abrogated foci formation
same,stability in mouse plasma lithium heparin,[6],poor stability
same,stability of QC extracts,"[6]; 4 °C autosampler, after approximately 19 h",not stable
same,verticillin A succinate levels in formulation,"[7]; 4 h after preparation, stored at 4 °C",below the detection limit (BDL) or NF
same,stability in formulation,"[7]; Tween80:Captex200P:0.9% saline, 0.1, 0.05 and 0.025 mg/mL, degrades almost immediately to verticillin A",not stable
same,verticillin A succinate levels in formulation,"[7]; immediately after preparation, all concentration levels tested",below the quantitation limit (BQL) or not found/detected (NF)
CN1C(=O)[C@]23SS[C@@]1(C)C(=O)N2[C@H]1Nc2ccccc2[C@@]1([C@@]12c4ccccc4N[C@@H]1N1C(=O)[C@@]4(C)SS[C@]1(C(=O)N4C)[C@H]2O)[C@@H]3O [verticillin A],plasma concentration,"[2]; IP 0.25 mg/kg, most results just above the lower limit",1 to 1000 nM
same,plasma concentration,"[2]; IV 0.25 mg/kg, most results just above the lower limit",1 to 1000 nM
same,plasma concentration,"[2]; oral gavage 2.5 mg/kg, linear range 1–1000 nM",BLOQ
same,ALP,[3]; [15],163 ± 27 U/L
same,ALT,[3]; [15],38 ± 6 U/L
same,AST,[3]; [15],98 ± 16 U/L
same,BUN,[3]; [15],18 ± 3 mg/dL
same,GGT,[3]; [15],5 ± 0 U/L
same,albumin,[3]; [15],3.5 ± 0.3 g/dL
same,amylase,[3]; [15],1153 ± 176 U/L
same,calcium,[3]; [15],11.8 ± 0.4 mg/dL
same,cholesterol,[3]; [15],144 ± 16 mg/dL
same,creatine kinase,[3]; [15],241 ± 85 U/L
same,creatinine,[3]; [15],0.56 ± 0.03 mg/dL
same,globulin,[3]; [15],2.2 ± 0.4 g/dL
same,glucose,[3]; [15],191 ± 42 mg/dL
same,lipase,[3]; [15],43 ± 15 U/L
same,phosphorous,[3]; [15],12.8 ± 1.1 mg/dL
same,total bilirubin,[3]; [15],0.4 ± 0.1 mg/dL
same,total protein,[3]; [15],5.6 ± 0.4 g/dL
same,triglyceride,[3]; [15],202 ± 42 mg/dL
same,ALP,[3]; [16],141 ± 14 U/L
same,ALT,[3]; [16],46 ± 13 U/L
same,AST,[3]; [16],112 ± 19 U/L
same,BUN,[3]; [16],17 ± 4 mg/dL
same,GGT,[3]; [16],3 ± 1 U/L
same,albumin,[3]; [16],3.3 ± 0.2 g/dL
same,amylase,[3]; [16],1189 ± 89 U/L
same,calcium,[3]; [16],11.6 ± 0.5 mg/dL
same,cholesterol,[3]; [16],141 ± 10 mg/dL
same,creatine kinase,[3]; [16],237 ± 60 U/L
same,creatinine,[3]; [16],0.21 ± 0.7 mg/dL
same,globulin,[3]; [16],2.1 ± 0.3 g/dL
same,glucose,[3]; [16],187 ± 33 mg/dL
same,lipase,[3]; [16],71 ± 4 U/L
same,phosphorous,[3]; [16],14.0 ± 1.0 mg/dL
same,total bilirubin,[3]; [16],0.3 ± 0.0 mg/dL
same,total protein,[3]; [16],5.5 ± 0.4 g/dL
same,triglyceride,[3]; [16],236 ± 52 mg/dL
same,ALP,[3]; [17],92 ± 19 U/L
same,ALT,[3]; [17],55 ± 23 U/L
same,AST,[3]; [17],201 ± 51 U/L
same,BUN,[3]; [17],26 ± 3 mg/dL
same,GGT,[3]; [17],7 ± 2 U/L
same,albumin,[3]; [17],3.2 ± 0.2 g/dL
same,amylase,[3]; [17],1397 ± 318 U/L
same,calcium,[3]; [17],11.7 ± 0.4 mg/dL
same,cholesterol,[3]; [17],124 ± 22 mg/dL
same,creatine kinase,[3]; [17],302 ± 65 U/L
same,creatinine,[3]; [17],0.36 ± 0.03 mg/dL
same,globulin,[3]; [17],2.1 ± 0.2 g/dL
same,glucose,[3]; [17],176 ± 19 mg/dL
same,phosphorous,[3]; [17],16.4 ± 2.3 mg/dL
same,total bilirubin,[3]; [17],0.4 ± 0.2 mg/dL
same,total protein,[3]; [17],5.3 ± 0.3 g/dL
same,triglyceride,[3]; [17],187 ± 139 mg/dL
same,ALP,[3]; [18],70 ± 61 U/L
same,ALT,[3]; [18],44 ± 8 U/L
same,AST,[3]; [18],225 ± 68 U/L
same,BUN,[3]; [18],25 ± 4 mg/dL
same,GGT,[3]; [18],7 ± 3 U/L
same,albumin,[3]; [18],2.1 ± 0.9 g/dL
same,amylase,[3]; [18],1213 ± 149 U/L
same,calcium,[3]; [18],11.4 ± 0.4 mg/dL
same,cholesterol,[3]; [18],90 ± 26 mg/dL
same,creatine kinase,[3]; [18],498 ± 184 U/L
same,creatinine,[3]; [18],0.30 ± 0.12 mg/dL
same,globulin,[3]; [18],2.9 ± 1.0 g/dL
same,glucose,[3]; [18],116 ± 17 mg/dL
same,lipase,[3]; [18],52 ± 22 U/L
same,phosphorous,[3]; [18],10.6 ± 6.8 mg/dL
same,total bilirubin,[3]; [18],0.3 ± 0.0 mg/dL
same,total protein,[3]; [18],5.0 ± 0.4 g/dL
same,triglyceride,[3]; [18],114 ± 20 mg/dL
same,foci formation,OVCAR8 [4],completely abrogated foci formation
same,foci formation,OVCAR4 [5],completely abrogated foci formation
same,liver and organ gross morphology,[8]; 0.25 mg/kg in DMSO twice weekly for four weeks,did not demonstrate changes in liver morphology
same,tumor burden,"[8]; 0.25 mg/kg twice weekly for four weeks, compared to DMSO",reduced
same,cytotoxic activity,OVCAR8 [9],nanomolar cytotoxic activity
same,cytotoxic activity,OVCAR4 [10],nanomolar cytotoxic activity
